Assay results as given in the EternaBench riboswitch data.

Tested on: MS2 coat protein
Assay: apparent Kd, MS2 coat protein; higher = weaker binding; RNA-MaP array
Outline: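 Designed RNAs were transcribed on an Illumina sequencing chip from sequenced DNA templates. They were incubated at room temperature with fluorescently labeled MS2 coat protein at 1.5 nM to 3 μM, for 0.8–1.5 h at the lowest to 10–20 min at the highest concentrations, in Tris-HCl pH 7.5 buffer with KCl, MgCl2, BSA, DTT, tRNA and Tween20, with or without input ligand. Apparent Kd is the median of per-cluster binding-curve fits. Designs measured on fewer than 10 clusters were excluded.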

[1] = designed as: ON switch for flavin mononucleotide, no ligand
[2] = ligand present: flavin mononucleotide, designed as: ON switch for flavin mononucleotide
[3] = designed as: ON switch for theophylline, no ligand
[4] = ligand present: theophylline, designed as: ON switch for theophylline
[5] = designed as: OFF switch for flavin mononucleotide, no ligand
[6] = ligand present: flavin mononucleotide, designed as: OFF switch for flavin mononucleotide
[7] = designed as: OFF switch for tryptophan, no ligand
[8] = ligand present: tryptophan, designed as: OFF switch for tryptophan

| Sequence | apparent Kd [5] [nM] | apparent Kd [6] [nM] | further results |
| --- | --- | --- | --- |
| GUCCUACAUGAGGAUCACCCAUGUGGUCGUGGUAUAGGAUAUUAGGACUUUGUAAUCAGUUAAGAAGGAUAUCACU | – | – | apparent Kd [1]: 60.1 nM; apparent Kd [2]: 17.4 nM |
| AUUAACUGGUAAGAUACCAGAGUCGGGAUCUACAUGAGGAUCACCCAUGUUCUAAAGUCGCUCCCUUGGCAGCUUCAAUGAGUCG | – | – | apparent Kd [3]: 35.3 nM; apparent Kd [4]: 36 nM |
| GAAACAUUCCCGAGUUUCUACAUGAGGAUCACCCAUGUCCCAUAGGAUAUCUCUACCAGCCGCCGAGAGAAGGAUGUAGUCACU | – | – | apparent Kd [1]: 185 nM; apparent Kd [2]: 148 nM |
| GCGGGACAUGAGGAUCACCCAUGUGAGGAUAUGUGCAGUGGCAGGGACAGUUAAAAGUACAGAAGGCACAGCCC | 19.7 | 17.6 | – |
| CGUUGACAUGAGGAUCACCCAUGUUCCCUAGCCACAGGAUAUCGACGCGUGCUCGCUAGACGAGAAGGGUGGUAAA | – | – | apparent Kd [1]: 30.4 nM; apparent Kd [2]: 11.7 nM |
| UAAUACCAUACAGGAUAUACUUAGCCCAAAACAUGAGGAUCACCCAUGUAUUGGAGUCCUCGGCGGUAGAAGGGUACAGAAAGA | 19.5 | 16.4 | – |
| UGACACAUGAGGAUCACCCAUGUUGGGUAAUGUUAACGUACAAGAAGGGCAGCCGGCCGGACGUUGCAGGAUAUUGUAGCGCGA | 41.7 | 31.1 | – |
| UUGGCACGGACGGCCGCCACUCUUUCACAUGAGGAUCACCCAUGUUAUCUAGUCCUCAGCAGAAAGAGGACCGGGUCGGAGUUGG | – | – | apparent Kd [7]: 126 nM; apparent Kd [8]: 122 nM |
| CGUGAUACUGGUAUACUCUGAAGAUCAAUUCGAGGACCGGUACGGCCGCCACUCGUUAGUAGACAUGAGGAUCACCCAUGUUAGU | – | – | apparent Kd [7]: 20 nM; apparent Kd [8]: 22.5 nM |
| AUUUCAAACAUGAGGAUCACCCAUGUCAAGUUUGAGCAACUAAGAAGGUCAGAUCCAUAAGCACUGAAGGAUAUUAAGAGGUAC | 31.8 | 22 | – |
| GCCUGACCCAUAGGAUAUCGCGUAGCUGCCGGCUACGACACAUGAGGAUCACCCAUGUAUCAAAUCGAGAAGGAUGAUCUGCAA | – | – | apparent Kd [1]: 272 nM; apparent Kd [2]: 168 nM |
| CCGCGACCUGAGAAGGGCUGCCAAGGGAGACACAUGAGGAUCACCCAUGUCGGGUGGUCCUGCUAGCAGGAUAUCAUCGCAGGA | 173 | 225 | – |
| CUUCUGAAAGCAAUGGGAUCUGUUAUUGAUACCAGCAUCUGAUUUUGCCCUUGGCAGCAAGAAACAUGAGGAUCACCCAUGUGGC | – | – | apparent Kd (designed as: OFF switch for theophylline, no ligand): 19.5 nM; apparent Kd (ligand present: theophylline, designed as: OFF switch for theophylline): 61.2 nM |
| GUAGGUUGCCAAGGAUAUGCGGGUACUCUUCCGAAACAUGAGGAUCACCCAUGUACUCUCCUGUAGCAGAAGGUGGCUUGGUGA | 493 | 269 | – |
| UCUGUGAUUCAAGGAUAUAAGUCGAGUGCUUGCUUAGAAGGUGACGAACAUGAGGAUCACCCAUGUGCUUUAUUCUUAUGCAUC | 29.2 | 25.6 | – |
| GUAUAUACAUAGGAUAUGUCGGCCGGUUAUGCAACAGAAGGAUGUACAUGAGGAUCACCCAUGUCAAUUGGGAG | 74.6 | 220 | – |
| CCGACACAGAAGAAGGCUUUUGGUCUUAGCAGAAGAGGAUAUUCCUGUGUUCCGCGUACAUGAGGAUCACCCAUGUGUGAGCAC | 6.59 | 7.46 | – |
| AUCGCAGAUGUAAGGAUAUUAGUGUAGCAACGGUCAAAGAAGGAACAUGAGGAUCACCCAUGUGGUAGAUAAAU | 19 | 15.2 | – |
| AAACAAGUAGGAUAUACAUGAGGAUCACCCAUGUAUUGUGAGGAUAGUACUGUACCAUGUAGAAGGACUCCGGA | 10.7 | 9.12 | – |
| GGAGGCCUUAGGGAUACCAGCUAAGUUGAGUACAUGAGGAUCACCCAUGUGUUCCCAGAGAGCCCUUGGCAGCCCUCAUCCGUUC | – | – | apparent Kd [3]: 11.6 nM; apparent Kd [4]: 10.8 nM |
| ACCAGUAAAUAGCAAUCACAUGAGGAUCACCCAUGUACUGACAAGGAUAUAGUCUAAGAAUAGUGCUAGAAGGUGUUUCCCUAA | – | – | apparent Kd [1]: 168 nM; apparent Kd [2]: 101 nM |
| GUAAGACAUGAGGAUCACCCAUGUGUCGAUACCAGCCCUGCCUCUGGCCCUUGGCAGCGACUCGCACACCUCGCACUGCACAAGU | – | – | apparent Kd [3]: 54.9 nM; apparent Kd [4]: 73.2 nM |
| GCCUAUAUUGUCAGGAUAUGCAUAAAGGAAAAGAAGCAGAAGGGACAUGAGGAUCACCCAUGUUACAGCCAAUA | 6.84 | 12.6 | – |
